Measurements of several laboratories.
Each line is one published result; the experiments were not run side by side.
Target: Insulin-like growth factor 1 receptor (IGF1R, Homo sapiens, UniProt P08069)

For `Nc1ncc(-c2nc(N3CCOCC3)nc(N3CCOCC3)n2)c(C(F)F)n1`, the remaining binding was 78% (cell-free assay; competition with immobilised ligand; 10 µM).
The remaining signal of `O=c1[nH]c2ccccc2n1C1CCN(Cc2ccc(-c3[nH]c4cc5ncnc5cc4nc3-c3ccccc3)cc2)CC1` is reported as 91.2% (cell-free assay; 0.5 µM).
The inhibition of `Cn1cc(-c2cccc(N3CCc4c(sc5c4CC(C)(C)C5)C3=O)c2CO)cc(Nc2ccncn2)c1=O` is reported as 3% (enzyme activity; inhibitor; 1 µM).
With `Cc1nn(C)cc1-c1nc2c(N3CCN(Cc4ccc(Cl)cc4)CC3)c(Cl)cnc2[nH]1` the remaining binding was 100% (binding; competition with immobilised ligand; 1 µM).
With `COc1ncccc1-c1cnn2ccc(N3CCN(C(=O)OC(C)C)CC3)nc12` the remaining binding was 100% (binding; competition with immobilised ligand; 1 µM).
With `C#Cc1n[nH]c2c(-c3cn([C@@H](C)c4ccccc4)c(=O)[nH]c3=O)cc(F)cc12` the inhibition was 7.8% (enzyme activity; inhibitor; 0.1 µM).
With `CC(C)(C)c1cc(C=C(C#N)C#N)cc(Br)c1O` the remaining activity was 96.6% (enzyme activity; inhibitor; 0.5 µM).
With `C#Cc1n[nH]c2c(-c3cn([C@@H](C)c4ccccn4)c(=O)[nH]c3=O)cc(F)cc12` the inhibition was 8.7% (enzyme activity; inhibitor; 0.1 µM).
For `Cn1cc(-c2cc(F)cc(N3CCn4c(cc5c4CCCC5)C3=O)c2CO)cc(Nc2ccc(N3CCN(C4COC4)CC3)cn2)c1=O`, the inhibition was 4% (enzyme activity; inhibitor; 0.1 µM).
`Cn1cncc1[C@](O)(COc1ccc(C#N)cc1-c1ccc(OC(F)(F)F)cc1)c1ccc(C#N)cc1` has a remaining binding of 92% (cell-free assay; competition with immobilised ligand; 1 µM).
